Data published in ChEMBL document CHEMBL4041491, “Imidazo[1,2-a]pyrazin-8-amine core for the design of new adenosine receptor antagonists: Structural exploration to target the A3 and A2A subtypes” (Eur J Med Chem, 2017).

Legend:
[1] = target: T1, Adenosine receptor A2b (Homo sapiens) (UniProt P29275); assay: Antagonist activity at human A2B receptor expressed in CHO cells assessed as inhibition of NECA-stimulated cAMP production at 1 uM by [3H]cAMP competition binding based scintillation counting method relative to control; type: functional, cell-based
T1 sequence (whole entry): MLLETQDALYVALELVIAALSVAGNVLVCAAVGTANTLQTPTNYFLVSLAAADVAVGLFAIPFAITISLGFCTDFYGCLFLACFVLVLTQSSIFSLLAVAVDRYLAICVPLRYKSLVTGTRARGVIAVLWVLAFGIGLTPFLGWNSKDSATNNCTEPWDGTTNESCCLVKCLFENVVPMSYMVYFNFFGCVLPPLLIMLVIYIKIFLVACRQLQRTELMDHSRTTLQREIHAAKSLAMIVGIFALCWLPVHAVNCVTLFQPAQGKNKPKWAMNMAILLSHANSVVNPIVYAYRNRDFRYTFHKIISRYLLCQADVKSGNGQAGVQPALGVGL
Procedure, shortened: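 Transfected CHO cells (1 × 10^6/assay) in buffered saline pH 7.4 with adenosine deaminase 2 IU/ml and Ro 20-1724, preincubated 10 min at 37 °C. Test compound at 1 μM against 200 nM NECA-stimulated cAMP. TCA stop, ether extraction, cAMP measured by [3H]cAMP competition binding to bovine adrenal binding protein. Result given as percent inhibition.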

[2] = target: T2, Adenosine receptor A1 (Homo sapiens) (UniProt P30542); assay: Displacement of [3H]DPCPX from human adenosine A1 receptor expressed in CHO cell membranes at 1 uM after 120 mins by scintillation counting method relative to control
T2 sequence (whole entry): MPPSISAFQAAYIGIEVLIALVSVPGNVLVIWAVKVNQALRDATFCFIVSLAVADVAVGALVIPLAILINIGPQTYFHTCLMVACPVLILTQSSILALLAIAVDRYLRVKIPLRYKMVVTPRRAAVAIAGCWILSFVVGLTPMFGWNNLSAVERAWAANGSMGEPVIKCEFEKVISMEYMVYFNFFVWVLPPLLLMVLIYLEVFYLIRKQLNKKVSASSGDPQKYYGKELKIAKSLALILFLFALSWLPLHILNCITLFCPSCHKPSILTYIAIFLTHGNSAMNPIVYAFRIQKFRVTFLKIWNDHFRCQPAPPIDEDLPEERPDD
Procedure, shortened: (§1)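 hA1 CHO membranes (50 µg protein) with 1 nM [3H]DPCPX in 50 mM Tris HCl pH 7.4, 120 min at 25 °C. Six to eight antagonist concentrations, or 1 µM for percent inhibition. Nonspecific binding with 1 µM DPCPX. Ki via Cheng–Prusoff, four assays in duplicate, means ± SEM.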

[3] = target: T3, Adenosine receptor A3 (Rattus norvegicus) (UniProt P28647); assay: Displacement of [125I]AB-MECA from rat adenosine A3 receptor expressed in HEK293 cell membranes at 1 uM after 120 mins by scintillation counting method relative to control
T3 sequence (whole entry): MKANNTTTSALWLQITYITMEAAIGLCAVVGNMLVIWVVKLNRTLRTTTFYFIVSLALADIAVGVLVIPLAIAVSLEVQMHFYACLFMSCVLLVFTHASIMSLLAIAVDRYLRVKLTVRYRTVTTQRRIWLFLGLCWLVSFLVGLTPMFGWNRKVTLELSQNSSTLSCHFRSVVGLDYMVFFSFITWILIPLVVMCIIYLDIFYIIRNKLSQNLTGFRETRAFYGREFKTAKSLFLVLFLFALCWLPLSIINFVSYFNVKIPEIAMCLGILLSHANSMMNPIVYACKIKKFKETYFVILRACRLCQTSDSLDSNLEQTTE
Procedure, shortened: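 rA3 receptor in HEK293 membranes (10 μg protein), 0.5 nM [125I]AB-MECA, 50 mM Tris–HCl, 10 mM MgCl2, 1 mM EDTA, pH 7.4, 120 min at 25 °C. Nonspecific binding with 1 μM AB-MECA; filtration and scintillation counting. Percent inhibition of specific binding at 1 µM.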

Adenosine receptor A3 [4] = target: T4, Adenosine receptor A3 (Homo sapiens, UniProt P0DMS8); assay: Antagonist activity at human A3 receptor expressed in CHO cells assessed as inhibition of CI-IB-MECA-mediated inhibition of cAMP production by [3H]cAMP competition binding based scintillation counting method; type: cell-based
Procedure, shortened: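 hA3-transfected CHO cells (1 × 10^6/assay) in buffered saline pH 7.4 with adenosine deaminase and Ro 20-1724, preincubated 10 min at 37 °C. Antagonism of 100 nM Cl-IB-MECA inhibition of 1 µM forskolin-stimulated cAMP. cAMP measured by [3H]cAMP protein-binding assay. IC50 by sigmoid nonlinear regression, four independent experiments in triplicate, means ± SEM.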

Adenosine receptor A3 [5] = target: T4, Adenosine receptor A3; assay: Displacement of [125I]AB-MECA from human adenosine A3 receptor expressed in CHO cell membranes after 120 mins by scintillation counting method
Procedure, shortened: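 hA3 CHO membranes (50 µg protein) with 0.5 nM [125I]AB-MECA in 50 mM Tris HCl, 10 mM MgCl2, 1 mM EDTA, pH 7.4, 120 min at 4 °C. Six to eight ligand concentrations, or 1 µM for percent inhibition. Nonspecific binding with 1 µM AB-MECA; GF/B filtration. Ki by Cheng–Prusoff, four assays in duplicate, means ± SEM.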

Adenosine receptor A2a = Adenosine receptor A2a (Homo sapiens, UniProt P29274); assay: Displacement of [3H]ZM241385 from human adenosine A2A receptor expressed in CHO cell membranes at 1 uM after 60 mins by scintillation counting method relative to control
Procedure, shortened: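 hA2A CHO membranes (50 µg protein) with 1 nM [3H]ZM241385 in 50 mM Tris HCl, 10 mM MgCl2, pH 7.4, 60 min at 4 °C. Six to eight antagonist concentrations, or 1 µM for percent inhibition. Nonspecific binding with 1 µM ZM241385. Ki via Cheng–Prusoff, four assays in duplicate, means ± SEM.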

Adenosine receptor A3 [6] = target: T4, Adenosine receptor A3; assay: Displacement of [125I]AB-MECA from human adenosine A3 receptor expressed in CHO cell membranes at 1 uM after 120 mins by scintillation counting method relative to control
Adenosine receptor A1 = target: T5, Adenosine receptor A1 (Homo sapiens, UniProt P30542); assay: Displacement of [3H]DPCPX from human adenosine A1 receptor expressed in CHO cell membranes after 120 mins by scintillation counting method; procedure, shortened: as §1
T5 sequence (P30542 whole entry): T2 sequence (whole entry)

Sequence of Adenosine receptor A2a (P29274 whole entry): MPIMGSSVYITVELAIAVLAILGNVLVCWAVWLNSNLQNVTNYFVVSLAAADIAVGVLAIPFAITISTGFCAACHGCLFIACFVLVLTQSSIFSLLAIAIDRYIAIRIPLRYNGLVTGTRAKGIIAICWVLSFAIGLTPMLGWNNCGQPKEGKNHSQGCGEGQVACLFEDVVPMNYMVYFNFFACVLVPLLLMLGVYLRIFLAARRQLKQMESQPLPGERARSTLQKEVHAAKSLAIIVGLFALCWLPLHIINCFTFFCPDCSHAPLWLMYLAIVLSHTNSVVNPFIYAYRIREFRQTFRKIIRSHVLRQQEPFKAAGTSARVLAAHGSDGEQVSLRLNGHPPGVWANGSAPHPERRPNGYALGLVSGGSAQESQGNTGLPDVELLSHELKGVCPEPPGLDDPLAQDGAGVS
T4 sequence (P0DMS8 whole entry, looked up): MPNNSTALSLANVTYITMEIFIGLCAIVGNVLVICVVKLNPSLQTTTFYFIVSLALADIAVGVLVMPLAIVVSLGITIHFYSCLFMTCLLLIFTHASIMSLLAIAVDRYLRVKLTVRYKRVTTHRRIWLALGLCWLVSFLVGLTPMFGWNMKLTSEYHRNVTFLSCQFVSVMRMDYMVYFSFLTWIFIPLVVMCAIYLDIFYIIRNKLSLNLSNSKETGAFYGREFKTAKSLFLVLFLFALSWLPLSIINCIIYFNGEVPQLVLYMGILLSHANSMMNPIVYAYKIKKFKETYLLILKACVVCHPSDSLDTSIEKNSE

`O=C(c1ccccc1)N(C(=O)c1ccccc1)c1nccn2cc(-c3ccccc3)nc12` showed an inhibition [1] of 3%, an inhibition [2] of 4% and an inhibition [3] of 1%. For the same compound, the IC50 (Adenosine receptor A3 [4]) was 0.187 µM, the Ki (Adenosine receptor A3 [5]) was 0.064 µM and the inhibition (Adenosine receptor A2a) was 5%.
For `O=C(c1ccc(F)cc1)N(C(=O)c1ccc(F)cc1)c1nc(-c2ccccc2)cn2cc(-c3ccccc3)nc12`, the inhibition [1] was 3%, the inhibition [2] was 1% and the inhibition (Adenosine receptor A3 [6]) was 31%. It also gave an inhibition (Adenosine receptor A2a) of 1%.
`O=C(Nc1nccn2cc(-c3ccccc3)nc12)C(c1ccccc1)c1ccccc1` was tested, and the inhibition [1] was 25%, the inhibition [2] was 32% and the Ki (Adenosine receptor A3 [5]) was 0.245 µM. It also gave an inhibition (Adenosine receptor A2a) of 1%.
In the case of `O=C(Nc1nc(-c2ccccc2)cn2cc(-c3ccccc3)nc12)c1ccco1`, the inhibition [1] is reported as 2%, the inhibition [2] is reported as 10% and the Ki (Adenosine receptor A3 [5]) is reported as 0.067 µM. For the same compound, the inhibition (Adenosine receptor A2a) was 1%.
With `O=C(Nc1nccn2cc(-c3ccco3)nc12)c1ccccc1` the inhibition [1] was 1%, the inhibition [2] was 7% and the inhibition (Adenosine receptor A3 [6]) was 22%. It also gave an inhibition (Adenosine receptor A2a) of 1%.
`Cc1ccc(C(=O)Nc2nc(-c3ccccc3)cn3cc(-c4ccccc4)nc23)cc1` showed an inhibition [1] of 3%, an inhibition [2] of 1% and a Ki (Adenosine receptor A3 [5]) of 0.223 µM. It also gave an inhibition (Adenosine receptor A2a) of 1%.
`Nc1nccn2cc(-c3ccco3)nc12` gave an inhibition [1] of 1%, an inhibition [2] of 21% and an inhibition (Adenosine receptor A3 [6]) of 5%. It also gave an inhibition (Adenosine receptor A2a) of 12%.
Work on `O=C(Nc1nc(-c2ccccc2)cn2cc(-c3ccccc3)nc12)c1ccccc1` yielded an inhibition [1] of 1%, an inhibition [2] of 1% and an inhibition [3] of 2%. It also gave an IC50 (Adenosine receptor A3 [4]) of 0.235 µM, a Ki (Adenosine receptor A3 [5]) of 0.082 µM and an inhibition (Adenosine receptor A2a) of 1%.
`O=C(Nc1ccccc1)Nc1nccn2cc(-c3ccccc3)nc12` showed an inhibition [1] of 1%, an inhibition [2] of 1% and an inhibition (Adenosine receptor A3 [6]) of 6%. It also gave an inhibition (Adenosine receptor A2a) of 1%.
`COc1ccc(-c2cn3ccnc(N)c3n2)cc1` was tested, and the inhibition [1] was 1%, the inhibition [2] was 1% and the inhibition (Adenosine receptor A3 [6]) was 1%. It also gave an inhibition (Adenosine receptor A2a) of 1%.
With `COc1ccc(-c2cn3ccnc(NC(=O)c4ccccc4)c3n2)cc1` the inhibition [1] was 1%, the inhibition [2] was 1% and the Ki (Adenosine receptor A3 [5]) was 0.121 µM. It also gave an inhibition (Adenosine receptor A2a) of 1%.
Compound `COc1ccc(C(=O)Nc2nc(-c3ccccc3)cn3cc(-c4ccccc4)nc23)cc1` has an inhibition [1] of 1%, an inhibition [2] of 6% and an inhibition [3] of 1%. The IC50 (Adenosine receptor A3 [4]) was 0.073 µM, the Ki (Adenosine receptor A3 [5]) was 0.025 µM and the inhibition (Adenosine receptor A2a) was 8%.
`Nc1nc(Br)cn2cc(-c3ccccc3)nc12` showed a Ki (Adenosine receptor A1) of 0.42 µM, an inhibition [1] of 40% and an inhibition (Adenosine receptor A3 [6]) of 14%. The inhibition (Adenosine receptor A2a) was 18%.
`Nc1nc(-c2ccc(Cl)cc2)cn2cc(-c3ccccc3)nc12` showed an inhibition [1] of 2%, an inhibition [2] of 3% and an inhibition (Adenosine receptor A3 [6]) of 1%. It also gave an inhibition (Adenosine receptor A2a) of 1%.
`COc1ccc(-c2cn3cc(-c4ccccc4)nc(NC(=O)c4ccccc4)c3n2)cc1` gave an inhibition [1] of 1%, an inhibition [2] of 3% and a Ki (Adenosine receptor A3 [5]) of 0.312 µM. The inhibition (Adenosine receptor A2a) was 1%.
`O=C(Nc1nccn2cc(-c3ccccc3)nc12)c1ccco1` showed an inhibition [1] of 19%, an inhibition [2] of 25% and an inhibition (Adenosine receptor A3 [6]) of 40%. For the same compound, the inhibition (Adenosine receptor A2a) was 34%.
Compound `COc1ccc(-c2cn3cc(Br)nc(N)c3n2)cc1` has an inhibition [1] of 27%, an inhibition [2] of 29% and an inhibition (Adenosine receptor A3 [6]) of 24%. For the same compound, the inhibition (Adenosine receptor A2a) was 11%.
